Converted amounts (≈) assume the structure as drawn.
Assays:
Thymidylate synthase = Thymidylate synthase (Mus musculus, UniProt P07607); experiment: Inhibitory concentration of compound to inhibit Thymidylate synthase (TS) in L1210 cells at conc. of 200 uM; assay type: cell-based
Summary of the method: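 Partially purified thymidylate synthase from L1210 leukemia cells; the enzyme assay used (±)-5,10-methylenetetrahydrofolate (5,10-CH2-FH4) cofactor at 200 μM.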

L1210 = experiment: Compound was evaluated for inhibition dose required to inhibit the growth of L1210 cells in culture.; assay type: functional; settings: Mus musculus, read-out: ID50 (the source's name)
[1] = Solubility at pH 7.4; assay type: physicochemical; settings: buffer
Summary of the method: (§1)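 Run at 18 °C in 0.01 M potassium phosphate buffer. A saturated suspension was brought to pH 7.4 with 5 M KOH, held overnight, filtered through 0.22 µm, readjusted and refiltered. For pH 5.0, part of the filtrate was acidified with phosphoric acid and refiltered, then diluted with pH 5.0 buffer if opalescent. Samples were diluted in 0.1 M NaOH and concentration read by UV absorbance at 301.5 nm.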

[2] = Solubility at pH 5; assay type: physicochemical; settings: buffer; summary of the method: as §1

Sequence of Thymidylate synthase (P07607 whole entry): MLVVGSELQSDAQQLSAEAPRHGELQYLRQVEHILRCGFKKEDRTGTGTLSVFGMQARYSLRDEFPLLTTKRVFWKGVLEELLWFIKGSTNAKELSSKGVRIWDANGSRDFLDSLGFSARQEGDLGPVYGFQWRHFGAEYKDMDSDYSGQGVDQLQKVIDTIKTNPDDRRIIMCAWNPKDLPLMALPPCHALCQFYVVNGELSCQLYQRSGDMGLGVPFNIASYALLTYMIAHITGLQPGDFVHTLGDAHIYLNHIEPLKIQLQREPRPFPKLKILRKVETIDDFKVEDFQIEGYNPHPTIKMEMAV

SMILES: C=CCN(Cc1ccc2nc(N)nc(O)c2c1)c1ccc(C(=O)NC(CCC(=O)O)C(=O)O)cc1 (stereo not drawn)
- IC50 (Thymidylate synthase): 0.28 µM
- IC50 (L1210): 6 µM

SMILES: CCN(Cc1ccc2ncnc(O)c2c1)c1ccc(C(=O)NC(CCC(=O)O)C(=O)O)cc1 (stereo not drawn)
- IC50 (L1210): 2.7 µM

SMILES: C#CCN(Cc1ccc2ncnc(O)c2c1)c1ccc(C(=O)NC(CCC(=O)O)C(=O)O)cc1 (stereo not drawn)
- IC50 (L1210): 0.4 µM
- solubility [1]: > 107000 µg/mL
- solubility [2]: 43 µg/mL (≈ 93 µM)

SMILES: CCN(Cc1ccc2nc(N)nc(O)c2c1)c1ccc(C(=O)NC(CCC(=O)O)C(=O)O)cc1 (stereo not drawn)
- IC50 (L1210): 9 µM

SMILES: CN(Cc1ccc2nc(N)nc(O)c2c1)c1ccc(C(=O)NC(CCC(=O)O)C(=O)O)cc1 (stereo not drawn)
- IC50 (Thymidylate synthase): 0.36 µM
- IC50 (L1210): 4.5 µM

SMILES: CN(Cc1ccc2ncnc(O)c2c1)c1ccc(C(=O)NC(CCC(=O)O)C(=O)O)cc1 (stereo not drawn)
- IC50 (Thymidylate synthase): 1.06 µM
- IC50 (L1210): 0.9 µM

SMILES: C#CCN(Cc1ccc2[nH]c(N)nc(=O)c2c1)c1ccc(C(=O)NC(CCC(=O)O)C(=O)O)cc1 (stereo not drawn)
- IC50 (L1210): 3.4 µM
- solubility [1]: 312 µg/mL (≈ 653 µM)
- solubility [2]: 8.6 µg/mL (≈ 18 µM)

SMILES: C=CCN(Cc1ccc2ncnc(O)c2c1)c1ccc(C(=O)NC(CCC(=O)O)C(=O)O)cc1 (stereo not drawn)
- IC50 (Thymidylate synthase): 1.12 µM
- IC50 (L1210): 2.5 µM

SMILES: O=C(O)CCC(NC(=O)c1ccc(NCc2ccc3ncnc(O)c3c2)cc1)C(=O)O (stereo not drawn)
- IC50 (L1210): 0.4 µM

SMILES: Nc1nc(O)c2cc(CNc3ccc(C(=O)NC(CCC(=O)O)C(=O)O)cc3)ccc2n1 (stereo not drawn) [DIDEAZAFOLATE]
- IC50 (L1210): 2.7 µM
